Source: the EternaBench riboswitch data

Test system: MS2 coat protein
Assay: apparent Kd, MS2 coat protein; higher = weaker binding; RNA-MaP array; FMN 200 µM where present
Outline: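 Designs on Illumina sequencing-chip clusters, transcribed by stalled E. coli RNA polymerase, were exposed to SNAP-549-labelled MS2 coat protein in doubling steps from 0.7 or 1.5 nM up to 3 µM, without and then with constant ligand. The buffer held 100 mM Tris-HCl pH 7.5, 80 mM KCl, 4 mM MgCl2, BSA, DTT, yeast tRNA and Tween-20. Apparent Kd values are medians of filtered per-cluster binding-curve fits to green signal normalised to red-channel RNA signal and control-cluster median Fmax.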

[1] = designed as: OFF switch for flavin mononucleotide, no ligand
[2] = ligand present: flavin mononucleotide, designed as: OFF switch for flavin mononucleotide
[3] = designed as: ON switch for flavin mononucleotide, no ligand
[4] = ligand present: flavin mononucleotide, designed as: ON switch for flavin mononucleotide

Sequence	apparent Kd [1]	apparent Kd [2]	apparent Kd [3]	apparent Kd [4]
AUGAGGGAAGUAGGAUAUGAUCAAGACAUGAGGAUCACCCAUGUAAUGAGGGUGUGUGUCUUUGUUCAGAAGGACUUGUGUCAA	46.4 nM	52.6 nM	–	–
AUGCCUAAUGAGAAGGUGUGUAUAAAUUAUAUACAAGGAUAUCGGUCAAGCAUGAAAACAUGAGGAUCACCCAUGUUAAGGCAU	–	–	7.77 nM	6.72 nM
AUGCUAGUGUGAGGAUAUUAGGCUACAUGAGGAUCACCCAUGUUGAUCAUGAGGAUCACCCAUGAUAAGAAGGUACAUUAGCAU	88.1 nM	108 nM	–	–
AUGCUUCACACAGGAUAUACAUGAGGAUCACCCAUGUGUCCACAGUAGCUGACACGAGCUACGCGGUAGAAGGGUGUGAAGCAU	18.5 nM	61.2 nM	–	–
AUGCUUUUUGUAGGAUAUACAUUUUGUACGUAUGUAGAAGGACAUGAGGAUCACCCAUGUAAAUUAUUAUUAAAUAUCAUACUU	45.8 nM	31.8 nM	–	–
AUGGACGAAGGAUAUGCAUGGAGACCGGGCAGUUCAGCGCUACAUGAGGAUCACCCAUGUAGAAGGUCGCUCCC	16 nM	24.6 nM	–	–
AUGGACGUCGUAGGAUAUGUAGGAUAUUCCUACAUGAGGAUCACCCAUGUUGACAUGGAAGAAGGACAGAAGGACGAUGUCCAU	–	–	199 nM	4.47 nM
AUGGUUGUCGUAGGAUAUGUAGGAUAUUCCUACAUGAGGAUCACCCAUGUUCGCAUGGAAGAAGGACAGAAGGACGAUGACCAA	–	–	531 nM	21.1 nM
AUGUACCUAGGAUAUACAUGAGGAUCACCCAUGUCACAAAUAAAACACAGGUAUCCUGGUAGAAGGAGGAACAA	25 nM	105 nM	–	–
AUGUACCUAGGAUAUACAUGAGGAUCACCCAUGUUCCGGGUGCAAUCAAGUUAAUAUUGUAGAAGGAGGUGAAA	17 nM	31.8 nM	–	–
AUGUGGUGCGUAGGAUAUCAUUGAGGAAAACCCUGAGAAGGACGUGAGGACAUGAGGAUCACCCAUGUGGAUCACCCAUGUCAU	237 nM	237 nM	–	–
AUGUUGCGAGGAUAUAUUUACUGGUUGUUGUUUGGUUGGGAACAUGAGGAUCACCCAUGUAGAAGGUGCAUAAC	54.5 nM	49.9 nM	–	–
AUUAAACAUGAGGAUCACCCAUGUCAACAAAGUCGAGGAUAUGGGCAAAUAAAAUAAGAACCAGAAGGCGAAUAAU	–	–	259 nM	38 nM
AUUAAACAUGAGGAUCACCCAUGUCAACAAAGUCGAGGAUAUGGGCAAAUAAAUUAAGAACCAGAAGGCGAAUAAU	–	–	435 nM	40.5 nM
AUUAUACAUGAGGAUCACCCAUGUAAUUAAUCUAGUAAGAUCUAGGAUAUCAGCUCGAUUAGAGCUGAGAAGGAGAUCACAUGU	–	–	52.9 nM	22.2 nM
AUUAUACAUGAGGAUCACCCAUGUUUUGGUGGAUCAGGAUAUAAAUUGAAUGAGUUUUAGUUAGAAGGGAUAUUUA	–	–	50.6 nM	36.3 nM
AUUAUACAUGAGGAUCACCCAUGUUUUGGUGGGUCAGGAUAUAAAUUGAAUGAGUUUUAGUUAGAAGGGACAUUUA	–	–	56.5 nM	42.9 nM
AUUAUAUAGCAAGGAUAUAGAAUAUUAUUUUAACAUGAGGAUCACCCAUGUAACCUUAUGUGUAGCUAGAAGGUGCAUUUAUUA	73.2 nM	109 nM	–	–
AUUAUGUUAGGAUAUGCUUAUGGUGGAUAGUCGGAUAUGAUGCAGAAGGGACAUGAGGAUCACCCAUGUACUGA	22.4 nM	22.1 nM	–	–
AUUAUUAAAGUGAGGAUAUCUAGAGCUGCGGCUCUAGAGAAGGCACAUGAGGAUCACCCAUGUCUCAAUUAUUA	18.7 nM	54.4 nM	–	–
AUUAUUAUAAAUUUGGCAAGUAUCAGAAGGCGUUACAUGAGGAUCACCCAUGUUUUGUAUAGUAACGAGGAUAUGAUAUGGAAA	15.2 nM	13.5 nM	–	–
AUUAUUGACAUAGGAUAUUGUUACAUGAGGAUCACCCAUGUUAUUUGGGAAUUAGGAAUAUUUUACAAGAAGGAUGUUGUUACA	–	–	106 nM	72.5 nM
AUUAUUUAGUGAGGAUAUACAGAUUAUGAGUUUGUAGAAGGCACUUUCCUCAGGACAUGAGGAUCACCCAUGUGUUAAUAAGAU	89.7 nM	316 nM	–	–
AUUGAUAUUGAGGAUAUGCUUUUAUUUGUUCUUGCAGAAGGCGAUACAUGAGGAUCACCCAUGUUUAUGGAAGU	40.8 nM	48 nM	–	–
AUUGAUGUUGAGGAUAUGCUUUUAUUUAUUCUUGCAGAAGGCGAUACAUGAGGAUCACCCAUGUUCAUGGAAGU	40.5 nM	40.6 nM	–	–
AUUGUAAUGUCAGGAUAUAUUAUUUUUUACAUAGUAGAAGGGAUAAUUAUACUCAUGUACAUGAGGAUCACCCAUGUUAAAUAU	–	–	58.8 nM	24.8 nM
AUUGUGUUAGGAUAUGCUUAUGGUGGGUAGUCCAGUAUGAAGUAGAAGGGACAUGAGGAUCACCCAUGUGCUCA	60.1 nM	56.2 nM	–	–
AUUGUUUAUGUAGGAUAUGCCUGGCGUGCCUUCGCAGAAGGACAUGAGGAUCACCCAUGUAUUGCGGUCUGCGUUCAGAUCGCA	53.3 nM	67.2 nM	–	–

Sequence	apparent Kd [1]	apparent Kd [2]	apparent Kd [3]	apparent Kd [4]
AUUUAAUUUAAUAAGAUCACAUGAGGAUCACCCAUGUAUAUAUAGGAUAUCAGCUCGUGUAGAGCUGAGAAGGAUAUAUACAUG	55 nM	55.2 nM	–	–
AUUUAUGUUGAGGAUAUGCUAAAAUGUAUAGUUGCAGAAGGCGACACAUGAGGAUCACCCAUGUUCAUGGAAUU	37 nM	43.7 nM	–	–
AUUUAUUUUGUGAGGAUAUGCAGGAUCUAGCUCCAGUAGAAGGCACAUGAGGAUCACCCAUGUGGGUCCGAGAC	22.9 nM	111 nM	–	–
AUUUCAAUUGUUUACAUGAGGAUCACCCAUGUCAUAAGUCAUGAGGAUAUGGUAUUGUAGUUAUUCCAGAAGGCAUAUAGCUUA	–	–	38.5 nM	14.4 nM
AUUUCGUCAGGAUAUCCUAGUAAUUGUUUCAUAUUUACAAAGGAGAAGGGACAUGAGGAUCACCCAUGUUUGUC	24.7 nM	23.1 nM	–	–
CAAAAGCUAGGAUAUACGUCAAAGGGCCCGAUCGCUCUCGGACAUGAGGAUCACCCAUGUAGAAGGAGCGCACU	14.4 nM	16.8 nM	–	–
CAAAAGGAAGGAUAUACAUGUUAAUUAUCCGAAGAUGUCGUACAUGAGGAUCACCCAUGUAGAAGGUCCAAAAC	30.3 nM	78.7 nM	–	–
CAAAGGUGAGGAUAUGCAUAACUAUGACGAAAGUCAUAAACACAUGAGGAUCACCCAUGUAGAAGGCGCCACAA	63.6 nM	47.8 nM	–	–
CAAAGUUGGUAAGGAUAUCCCACAUUAUUCUGACCCGUGCAAGCUACAUGAGGAUCACCCAUGUGGGAGAAGGUGCGUUAUAGA	121 nM	160 nM	–	–
CAAAGUUGGUAAGGAUAUCCCACAUUAUUCUGGCCCGUGCAAGCUACAUGAGGAUCACCCAUGUGGGAGAAGGUGCGUUAAAGA	22 nM	33.7 nM	–	–
CAAAUUGCAGGAUAUACUGGGCCAGAGCCAUCGUGUAUUCCACAUGAGGAUCACCCAUGUAGAAGGGCACGUAC	27.2 nM	99.1 nM	–	–
CAACAGUCAGGAUAUGCAAAAAAAACGCAACGCAAAAAAAAGCAGAAGGGACAUGAGGAUCACCCAUGUUGUCG	30.2 nM	26.3 nM	–	–
CAAGAUGUCUGGUAAUUGCGUACACAGGAUAUGGAUUGUUACAUGAGGAUCACCCAUGUUUCCUUUCAGAAGGGUGUAUCAUGU	–	–	208 nM	20.5 nM
CAAGGCGUUGACCGACUCCAGACAUGAGGAUCACCCAUGUAGAAGGAUAUGUACCGCACCCUUGGACAGAAGGUCUACUGGGUU	17 nM	38.9 nM	–	–
CAAGGGCAUGAGAAGGCAUAAUUUAUAAUACCACAUGUUUACAUGAGGAUCACCCAUGUUACCUAUGAGGAUAUCAUGCCUACA	14.3 nM	13.1 nM	–	–
CAAGUCAUAGCUUCUUAGCCAGCCAGAAGGGUCUACAUGAGGAUCACCCAUGUGGUCUCGAAGGGACAGGAUAUGGAGGGCGUA	11.1 nM	37.7 nM	–	–
CAAUCACCCUCAUGUACCUGAGGACAUGAGGAUCACCCAUGUAAGGAUAUAGCCAUUAAAUCUAACUAGAAGGUAUAAAUAACC	1010 nM	523 nM	–	–
CAAUCUCAGAUAGGAUAUAUAGGAUAACUUAAGACCUAACAUGAGGAUCACCCAUGUGAUUAUUCGUAGAAGGAUCAUUGAACC	–	–	205 nM	190 nM
CAAUUCCGAGGAUAUACAUGAGGAUCACCCAUGUCGGGCCUCAGCGUUUAGCGCUUAAGUAGAAGGUGGGUUUC	40.7 nM	54.5 nM	–	–
CAAUUUAUAACAGGAUAUAUAAUACAAUGGUUAAUAGAAGGGUUUAAUACAUGAGGAUCACCCAUGUCAUGUGUCAUAAUUACC	23 nM	17.1 nM	–	–
CACAAGAAAGUCGAACGUGUAACGAGAAGGUCUACAUCACAACAUGAGGAUCACCCAUGUGAUAAGAAGGAUAUUGUUGCGCGG	8.76 nM	8.32 nM	–	–
CACAAGAAAGUCGAAGGUUGAAGUAGAAGGACUACAACAUGACAUGAGGAUCACCCAUGUGCUAAGUAGGAUAUGCUUUAAUCG	5.63 nM	5.47 nM	–	–
CACAGGGAUUCAGGAUAUAUUAGCCGAGGCCGCGUAGAAGGGAAAUCCUGACAUGAGGAUCACCCAUGUUAACCCACUUUCCAU	–	–	28.2 nM	28.8 nM
CACCGACCCUAUGUGUUCUAAACAUGAGGAUCACCCAUGUAUAGAAGGGUCUUCGCGAAACGCAGACAGGAUAUGUACAGGAGU	7.23 nM	13.6 nM	–	–
CACCGGUGUACAGGAUAUGCAUCUACGUGGGCUGCAGAAGGGUACAUGAGGAUCACCCAUGUCAACGAAUCCUCAAAUUAGCGA	1030 nM	1130 nM	–	–
CACGAUGAUGUAGGAUAUAUGCUGGAAUACAGCAUAGAAGGACAUGAGGAUCACCCAUGUAAAGUGUCUCCAAAUAACAUCGUG	30.3 nM	77.5 nM	–	–
CACGGAUAGUAGAAGGGUGACAUGAGGAUCACCCAUGUACUUAUGUAGGUAUUACUAUAUAAUUCACAGGAUAUACUAUCCGUG	–	–	794 nM	90.3 nM
